Laboratory results from ChEMBL document CHEMBL3112527, “Quinoline-pyrimidine hybrids: synthesis, antiplasmodial activity, SAR, and mode of action studies” (J Med Chem, 2014).
Converted amounts (≈) assume the structure as drawn. The source made the active and inactive calls. The rule behind the calls is not given here.

Experiments:
Coxsackievirus B4 [1] = test: Antiviral activity against Coxsackievirus B4 infected in African green monkey Vero cells assessed as inhibition of virus-induced cytopathicity; assay type: functional, organism-based
Procedure, shortened: (§1)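 Confluent monolayers (HEL, Vero, HeLa or CrFK, as applicable) were inoculated with 100 CCID50 of virus, with 1 CCID50 being the dose that infects 50% of cultures. Infection ran in the presence of varying compound concentrations. Inhibition of virus-induced cytopathicity was scored against infected cultures left untreated.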

Human betaherpesvirus 5 [2] = test: Antiviral activity against Cytomegalovirus Davis infected in HEL cells assessed as inhibition of virus-induced cytopathicity; assay type: functional, organism-based
Human alphaherpesvirus 2 = test: Antiviral activity against HSV-2 G infected in HEL cells assessed as inhibition of virus-induced cytopathicity; assay type: functional, organism-based; details: strain G; procedure, shortened: as §1
Plasmodium falciparum [3] = test: Antiplasmodial activity against chloroquine-sensitive asexual erythrocytic stage of Plasmodium falciparum D10 assessed as parasite growth inhibition by lactate dehydrogenase assay; assay type: functional, organism-based
Procedure, shortened: (§2)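 Parasite lactate dehydrogenase assay (modified Makler method). Samples held as 20 mg/mL stocks in DMSO, diluted on test day. Full dose-response: starting at 10 μg/mL, 2-fold serial dilution in complete medium over 10 concentrations down to 0.02 μg/mL. Chloroquine, artesunate and MMV390048 served as references. IC50 from nonlinear dose-response curve fitting; mean of three independent experiments.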

[4] = Cytotoxicity against human HeLa cells assessed as alteration of cell morphology by microscopic analysis; assay type: cell-based; details: read-out: MIC
Procedure, shortened: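 Cells (Vero, HEL, MDCK or HeLa) were exposed to a range of sample concentrations. The value reported is the concentration required to cause a microscopically detectable alteration of normal cell morphology.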

Plasmodium falciparum [5] = test: Antiplasmodial activity against chloroquine-resistant asexual erythrocytic stage of Plasmodium falciparum Dd2 assessed as parasite growth inhibition by lactate dehydrogenase assay; assay type: functional, organism-based; procedure, shortened: as §2
Human respirovirus 3 = test: Antiviral activity against parainfluenza virus 3 infected in African green monkey Vero cells assessed as inhibition of virus-induced cytopathicity; assay type: functional, organism-based; procedure, shortened: as §1
[6] = Solubility of the compound in octanol at pH 7.4 by HPLC analysis; assay type: physicochemical
Feline coronavirus = test: Antiviral activity against Feline coronavirus infected in cat CRFK cells assessed as inhibition of virus-induced cytopathicity; assay type: functional, organism-based; procedure, shortened: as §1
Human alphaherpesvirus 1 [7] = test: Antiviral activity against HSV-1 KOS infected in HEL cells assessed as inhibition of virus-induced cytopathicity; assay type: functional, organism-based; procedure, shortened: as §1
[8] = system: Vesicular stomatitis virus; test: Antiviral activity against Vesicular stomatitis virus infected in HEL cells assessed as inhibition of virus-induced cytopathicity; assay type: functional, organism-based
Procedure, shortened: (§3)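 Confluent monolayers in 96-well plates were inoculated with 100 CCID50 of virus in the presence of varying concentrations of compound. Read-out was inhibition of virus-induced cytopathicity, compared with untreated infected cultures. Cytotoxicity was judged microscopically or by MTT viability staining.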

Human alphaherpesvirus 3 = test: Antiviral activity against Varicella-zoster virus infected in HEL cells assessed as inhibition of virus-induced cytopathicity; assay type: functional, organism-based
[9] = Cytotoxicity against cat CRFK cells assessed as cell viability by MTS assay; assay type: cell-based, Felis catus
Procedure, shortened: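 CRFK cells were exposed to varying sample concentrations. Cell viability was measured with the colorimetric formazan-based MTS assay, and the 50% cytotoxic concentration (CC50) was derived from it.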

Human alphaherpesvirus 1 [10] = test: Antiviral activity against thymidine kinase-negative acyclovir-resistant HSV-1 KOS infected in HEL cells assessed as inhibition of virus-induced cytopathicity; assay type: functional, organism-based; procedure, shortened: as §3
[11] = Aqueous solubility of the compound in PBS buffer at pH 7.4 after 24 hrs by HPLC analysis; assay type: physicochemical; details: pH 7.4, 24 h
Influenza A virus = test: Antiviral activity against influenza A virus H1N1 infected in MDCK cells assessed as inhibition of virus-induced cytopathicity; assay type: functional, organism-based; procedure, shortened: as §3
Influenza A virus H3N2 = test: Antiviral activity against Influenza A virus H3N2 infected in MDCK cells assessed as inhibition of virus-induced cytopathicity; assay type: functional, organism-based; procedure, shortened: as §3
Felid alphaherpesvirus 1 = test: Antiviral activity against Feline herpesvirus infected in cat CRFK cells assessed as inhibition of virus-induced cytopathicity; assay type: functional, organism-based; procedure, shortened: as §1
Punta Toro virus = test: Antiviral activity against Punta Toro virus infected in African green monkey Vero cells assessed as inhibition of virus-induced cytopathicity; assay type: functional, organism-based; procedure, shortened: as §1
[12] = system: Respiratory syncytial virus; test: Antiviral activity against Respiratory syncytial virus infected in human HeLa cells assessed as inhibition of virus-induced cytopathicity; assay type: functional, organism-based; procedure, shortened: as §1
[13] = n-octanol-PBS buffer distribution coefficient, log D of the compound at pH 7.4 after 24 hrs by HPLC analysis; assay type: physicochemical
[14] = Selectivity index, ratio of CC50 for cat CRFK cells to IC50 for chloroquine-resistant asexual erythrocytic stage of Plasmodium falciparum Dd2; assay type: functional
Procedure, shortened: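 Ratio of CRFK CC50 (μM) to Dd2 IC50 […]. CC50 is the 50% cytotoxic concentration in feline kidney CRFK cells, measured as cell viability by colorimetric formazan-based MTS assay. Dd2 IC50 is from the parasite LDH growth-inhibition assay.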

Coxsackievirus B4 [15] = test: Antiviral activity against Coxsackievirus B4 infected in human HeLa cells assessed as inhibition of virus-induced cytopathicity; assay type: functional, organism-based; procedure, shortened: as §1
Vaccinia virus = test: Antiviral activity against Vaccinia virus infected in HEL cells assessed as inhibition of virus-induced cytopathicity; assay type: functional, organism-based; details: Orthopoxvirus vaccinia; procedure, shortened: as §3
[16] = system: Vesicular stomatitis virus; test: Antiviral activity against Vesicular stomatitis virus infected in human HeLa cells assessed as inhibition of virus-induced cytopathicity; assay type: functional, organism-based; procedure, shortened: as §3
Sindbis virus = test: Antiviral activity against Sindbis virus infected in African green monkey Vero cells assessed as inhibition of virus-induced cytopathicity; assay type: functional, organism-based
Human betaherpesvirus 5 [17] = test: Antiviral activity against Cytomegalovirus AD169 infected in HEL cells assessed as inhibition of virus-induced cytopathicity; assay type: functional, organism-based
[18] = system: Mammalian orthoreovirus 1; test: Antiviral activity against Reovirus 1 infected in African green monkey Vero cells assessed as inhibition of virus-induced cytopathicity; assay type: functional, organism-based; procedure, shortened: as §1

| Structure (SMILES) | inhibition (Coxsackievirus B4 [1]) | inhibition (Human betaherpesvirus 5 [2]) | inhibition (Human alphaherpesvirus 2) | IC50 (Plasmodium falciparum [3]) | MCC [4] | IC50 (Plasmodium falciparum [5]) | inhibition (Human respirovirus 3) | solubility [6] | inhibition (Feline coronavirus) | inhibition (Human alphaherpesvirus 1 [7]) | inhibition [8] | inhibition (Human alphaherpesvirus 3) | CC50 [9] | inhibition (Human alphaherpesvirus 1 [10]) | solubility [11] | inhibition (Influenza A virus) | inhibition (Influenza A virus H3N2) | inhibition (Felid alphaherpesvirus 1) | inhibition (Punta Toro virus) | inhibition [12] | also measured |
| --- | --- | --- | --- | --- | --- | --- | --- | --- | --- | --- | --- | --- | --- | --- | --- | --- | --- | --- | --- | --- | --- |
| Clc1ccc2c(NCCCNc3ccnc(N4CCOCC4)n3)ccnc2c1 | inactive | inactive | inactive | 70 nM | 100 µM | 404 nM | inactive | 1.27 µM (≈ 0.507 µg/mL) | inactive | inactive | inactive | inactive | > 100000 nM | inactive | 0.55 µM (≈ 0.219 µg/mL) | inactive | inactive | inactive | inactive | inactive | logD at 24 h [13]: 0.363; Ratio CC50/IC50 [14]: >247; inhibition (Coxsackievirus B4 [15]): inactive; inhibition (Vaccinia virus): inactive; inhibition [16]: inactive; inhibition (Sindbis virus): inactive; inhibition (Human betaherpesvirus 5 [17]): inactive; inhibition [18]: inactive |
| Clc1ccc2c(NCCCCNc3nccc(Cl)n3)ccnc2c1 | inactive | inactive | inactive | 179 nM | 100 µM | 193 nM | inactive | 3.86 µM (≈ 1.4 µg/mL) | inactive | inactive | inactive | inactive | > 100000 nM | inactive | 0.7 µM (≈ 0.254 µg/mL) | inactive | inactive | inactive | inactive | inactive | logD at 24 h [13]: 0.742; Ratio CC50/IC50 [14]: >518; inhibition (Coxsackievirus B4 [15]): inactive; inhibition (Vaccinia virus): inactive; inhibition [16]: inactive; inhibition (Sindbis virus): inactive; inhibition (Human betaherpesvirus 5 [17]): inactive; inhibition [18]: inactive |
| Clc1ccc2c(NCCCNc3nccc(Cl)n3)ccnc2c1 | inactive | inactive | inactive | 244 nM | > 100 µM | 478 nM | inactive | 1.81 µM (≈ 0.63 µg/mL) | inactive | inactive | inactive | inactive | > 100000 nM | inactive | 0.4 µM (≈ 0.139 µg/mL) | inactive | inactive | inactive | inactive | inactive | logD at 24 h [13]: 0.657; Ratio CC50/IC50 [14]: >209; inhibition (Coxsackievirus B4 [15]): inactive; inhibition (Vaccinia virus): inactive; inhibition [16]: inactive; inhibition (Sindbis virus): inactive; inhibition (Human betaherpesvirus 5 [17]): inactive; inhibition [18]: inactive |
